This is an account of results in article PMC7471432 (Acta Pharmacologica Sinica, 2020).

Where two headings read alike, the source gives them in different places.

In assay [1] the test system is 6-Hz-induced seizure model mice. The experiment in a line: 6-Hz corneal kindling epilepsy test. Format: in vivo, mouse. Conditions: 100 mg/kg; GM oral 60 min prior to stimulation; 32 mA.
The next assay deals with nACh receptors. The experiment in a line: Acetylcholine-evoked currents, cultured rat hippocampal neurons. Format: cell-based. Particulars: 30 μmol/L GM. In outline: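 Cultured rat hippocampal neurons were held at −60 mV in whole-cell mode, and acetylcholine-evoked currents were recorded at room temperature with and without test compound. Concentration–response data (IDrug/IControl) were fitted to a 3-parameter Hill equation to obtain IC50. Data are means ± SEM.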

Assay [2] concerns cultured mouse hippocampal neurons. Format: cell-based. The method in brief:
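Hippocampi from E18 C57BL/6 mouse embryos were digested with 3 mg/mL proteinase for 8 min at 32 °C, triturated, and plated on poly-D-lysine coverslips. Cells were switched to serum-free Neurobasal-A/B-27 after 6 h and recorded after 12 days. Whole-cell current-clamp used a KCl/EGTA pipette (pH 7.2) and perfused NaCl/HEPES bath (pH 7.4), at room temperature.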

The target of the next assay is T1, human Kir2.1 channels (Homo sapiens, UniProt P63252).
T1 sequence (P63252 1-427): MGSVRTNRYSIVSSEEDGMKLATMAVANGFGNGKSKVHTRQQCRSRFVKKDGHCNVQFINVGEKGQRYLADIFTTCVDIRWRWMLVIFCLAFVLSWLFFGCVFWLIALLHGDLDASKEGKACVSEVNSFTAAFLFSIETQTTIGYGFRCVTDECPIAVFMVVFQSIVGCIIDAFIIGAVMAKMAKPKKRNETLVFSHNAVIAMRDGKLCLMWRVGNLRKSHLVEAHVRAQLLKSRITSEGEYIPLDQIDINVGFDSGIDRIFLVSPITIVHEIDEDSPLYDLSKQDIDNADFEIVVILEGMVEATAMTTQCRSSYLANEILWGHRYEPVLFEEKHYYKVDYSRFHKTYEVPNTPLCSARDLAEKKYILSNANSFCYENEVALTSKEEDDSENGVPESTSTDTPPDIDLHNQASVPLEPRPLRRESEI
As to the kind of experiment: Kir2.1 currents in HEK-293 cells stably expressing hKir2.1. Format: cell-based. In outline: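 HEK-293 cells stably expressing human Kir2.1 were held at −70 mV and given a 500 ms test pulse to −140 mV. The internal was 140 mM KCl with EGTA (pH 7.2) and the bath was NaCl/KCl (pH 7.4), at room temperature. Inhibition ratios are means ± SEM, compared with paired t test against control.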

In the next assay the test system is AMPA receptors. As to the kind of experiment: AMPA-induced currents, rat hippocampal neurons. Format: cell-based. Particulars: n = 4. The method in brief:
(§1)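 Whole-cell recordings were made at room temperature from rat hippocampal neurons held at −60 mV. Currents were activated by applying the corresponding ligand under continuous bath perfusion. Signals were filtered at 2 kHz and digitized at 10 kHz. Data are means ± SEM, tested by paired two-tailed t test against control.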

In another assay the test system is LVA calcium currents. As to the kind of experiment: Low-voltage-activated. It counts as cell-based, rat. Conditions: 10 µmol/L GM. In outline: (§2)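 Rat hippocampal neurons were recorded in whole-cell voltage-clamp with a CsCl/TEA/5 mM MgATP internal (pH 7.2) and a bath containing 5 mM CaCl2 and 20 mM TEA-Cl (pH 7.4). Currents were evoked by steps from −90 mV to 0 mV at room temperature. Activation and inactivation curves were fitted with Boltzmann equations, and IC50 with a 3-parameter Hill equation.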

A further assay concerns CaV currents. As to the kind of experiment: Total CaV currents, whole-cell voltage-clamp, rat hippocampal neurons. Format: cell-based. Conditions: read-out: IC50 on total CaV currents; holding −90 mV, test pulse 0 mV, n = 6. The method in brief: as §2
The subject of another assay is KA receptors. The experiment in a line: KA-induced currents, rat hippocampal neurons. It counts as cell-based. Conditions: n = 4. The method in brief:
as §1

The test system of the next assay is GABA receptors. The experiment in a line: GABA-induced currents, rat hippocampal neurons. Format: cell-based. Conditions: n = 4. In outline:
as §1

The subject of assay [3] is delayed rectifier potassium current (IK). The experiment in a line: Delayed rectifier potassium current. It counts as cell-based, rat. Conditions: read-out: IC50 on IK; n = 5. In outline: (§3)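 Rat hippocampal neurons were recorded in whole-cell voltage-clamp with a KCl/EGTA internal and a NaCl/KCl bath. Cells were held at −50 mV, prepulsed to −110 mV for 500 ms, then stepped from −110 to 40 mV. For IK, a 50 ms step to −50 mV removed IA, and amplitude was read at 300 ms. IA was read as peak. IC50 came from a 3-parameter Hill fit.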

For assay [4], the system named is isolated rat aorta strips. Conditions: 10 µmol/L GM; cited from earlier work.
The next assay deals with HVA calcium currents. The experiment in a line: High-voltage-activated. Format: cell-based, rat. Conditions: 10 µmol/L GM. The method in brief:
as §2

The test system of the next assay is NMDA receptors. As to the kind of experiment: NMDA-induced currents, rat hippocampal neurons. Format: cell-based. Conditions: n = 4. The method in brief: as §1
Assay [5] has as its system transient outward potassium current (IA). The experiment in a line: Transient outward potassium current. Conditions: read-out: IC50 on IA; n = 5. Format: cell-based, rat. The method in brief: as §3
A further assay deals with NaV currents. As to the kind of experiment: NaV currents, whole-cell voltage-clamp, acutely isolated rat hippocampal neurons. Format: cell-based.
Assay [6] has as its system MES-induced seizure model mice. As to the kind of experiment: MES-induced seizure assay. Format: in vivo, mouse. Particulars: oral.

`CC[C@@H](C(N)=O)N1CCCC1=O` [LEV, Levetiracetam, reference compound]: the “Protection rate (%)” value in [1] was 100%.

Take Geissoschizine methyl ether [GM]: the “inhibition of acetylcholine-evoked currents” value in the assay on nACh receptors is listed as “completely inhibited”. In assay [2], the “resting membrane potential after GM perfusion” value is “did not change”. Further, the “inhibition ratio of firing frequency” value in [2] (1 μmol/L GM, n = 6) is listed as 45.3% ± 3.7%; in assay [2] (3 μmol/L GM, n = 6) it was 49.6% ± 5.1%; in assay [2] (10 μmol/L GM, n = 6), 82.3% ± 1.1%; in assay [2] (30 μmol/L GM, n = 6), 97.8% ± 0.5%. Moreover, the “reduction of action potential amplitude” value in assay [2] (3 μmol/L GM, n = 6) was 9.5% ± 1.8%; in assay [2] (10 μmol/L GM, n = 6), 20.9% ± 3.2%; in assay [2] (30 μmol/L GM, n = 6), 100.0%. Besides, the “half-width of the action potential” value in [2] (10 μmol/L GM, control 2.0 ± 0.2 ms, n = 6) is 2.7 ± 0.4 ms. In addition, the “inhibition ratio of Kir2.1 currents” value is given as 1.3% ± 2.2% on human Kir2.1 channels (10 µmol/L GM, n = 5); 3.8% ± 1.5% at human Kir2.1 channels (30 µmol/L GM, n = 7); 13.9% ± 2.2% on human Kir2.1 channels (100 µmol/L GM, n = 10). Moreover, the “change of AMPA (glutamate) receptor-mediated currents” value in the assay with AMPA receptors (30 µmol/L GM) was “No remarkable changes”. For the same molecule, the “modulation of AMPA (glutamate) receptor-mediated currents” value in the assay with AMPA receptors (100 µmol/L GM) was “very weak”. Besides, the “change of activation curve of LVA currents” value in the assay on LVA calcium currents was “did not exhibit a remarkable change”. In the assay on LVA calcium currents (elicited at 0 mV, n = 7), the “reduction of LVA currents” value was 48.4% ± 6.9%. In addition, the “effect on LVA current inactivation” value in the assay on LVA calcium currents (n = 5) is given as “lack of an effect”. Further, the IC50 in the assay on CaV currents turned out to be 13.3 µM; in assay [3] it was 1.6 µM; in assay [5], 50 µM; in the assay on NaV currents (read-out: IC50 on NaV currents, holding −90 mV, test pulse −20 mV, n = 7) it was 10.2 µM. The “Protection rate (%)” value in assay [1] was 70%. In addition, the “change of KA (glutamate) receptor-mediated currents” value in the assay on KA receptors (30 µmol/L GM) is “No remarkable changes”. The “modulation of KA (glutamate) receptor-mediated currents” value in the assay with KA receptors (100 µmol/L GM) is given as “very weak”. In the assay on GABA receptors (30 µmol/L GM), the “change of GABA receptor-mediated currents” value is on record as “No remarkable changes”. In addition, the “modulation of GABA receptor-mediated currents” value in the assay on GABA receptors (100 µmol/L GM) is listed as “very weak”. Besides, in [4], the “effect on Bay K8644- or Ca2+-induced contractions” value is reported as “able to relax”. The “change of activation curve of HVA currents” value with HVA calcium currents was “did not exhibit a remarkable change”. Moreover, the “reduction of HVA currents” value with HVA calcium currents (elicited at 0 mV, n = 7) was 28.5% ± 10.9%. In addition, the “shift in inactivation curve of HVA currents” value with HVA calcium currents (n = 9) was “No significant shift”. The “change of NMDA (glutamate) receptor-mediated currents” value in the assay on NMDA receptors (30 µmol/L GM) is recorded as “No remarkable changes”. In the assay on NMDA receptors (100 µmol/L GM), the “modulation of NMDA (glutamate) receptor-mediated currents” value is listed as “very weak”. In addition, the “half-activation voltage of NaV currents” value with NaV currents (10 µmol/L GM, control −45.1 ± 1.0 mV) was −42.7 ± 0.8 mV. For the same molecule, the “V1/2 of steady-state inactivation of NaV currents” value with NaV currents (10 µmol/L GM, control −54.4 ± 0.5 mV) is −61.4 ± 0.6 mV. Moreover, the “ED50 for protection against MES” value in assay [6] was 78.9 (60.3–103.3) mg/kg.
